The species named for one assay is Homo sapiens. The experiment in a line: Inhibition of human recombinant TTR Y78F mutant-mediated fibrillogenesis at 40 uM after 30 mins by turbidimetric assay relative to control. In outline: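 Y78F TTR turbidity assay: 30 min preincubation at 37 °C with 0−40 μM compound, then pH 4.2 acetate buffer (final 0.4 mg/mL TTR, 5% DMSO). A340 was monitored for 1.5 h at 37 °C. Initial rates were fitted to v0 = A + B·exp(−C[I]). RA% is the percentage reduction in fibril formation rate at high inhibitor concentration versus no inhibitor.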

Assay [1] in a line: Inhibition of human recombinant TTR Y78F mutant-mediated fibrillogenesis after 30 mins by turbidimetric assay. In outline:
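Recombinant TTR Y78F (4 mg/mL in 20 mM potassium phosphate, 100 mM KCl, 1 mM EDTA, pH 7.6) was preincubated 30 min at 37 °C with 0−40 μM compound (final). Acid fibrillogenesis was started with pH 4.2 acetate buffer, giving final 0.4 mg/mL TTR and 5% DMSO. A340 was read every 1 min for 1.5 h at 37 °C. IC50 came from fitting initial rates to v0 = A + B·exp(−C[I]).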

Assay [2] can be described thus: Binding affinity to human recombinant TTR Y78F mutant after 5 mins by isothermal titration calorimetry. In outline: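 Recombinant human TTR Y78F (E. coli-expressed), 20−30 μM in cell, in 100 mM potassium phosphate, KCl, 1 mM EDTA, 5% (v/v) DMSO, pH 7.6, filtered and degassed 5 min. Titrant was 500 μM ligand in the same buffer. One 0.5−1 μL injection, then 1.5−2 μL injections every 150 s, 25 °C. Dilution blanks subtracted; isotherms fitted to a two identical-site model to give Kd.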
(In ITC the heat of successive injections is recorded.)

For orientation: inhibition means the drop in the measured response relative to a control, in per cent. A word on the IC50: it is the concentration that inhibits the measured activity by half. In the case of `O=C(O)c1ccc(-c2cc(F)cc(F)c2)cc1`, the inhibition in the assay listed under Homo sapiens was found to be 89%. Besides, in assay [1], the IC50 came out at 10.8 µM.

For orientation: Kd means the concentration at which binding is half-saturated. Turning to `O=C(O)c1ccccc1Nc1cc(Cl)cc(C(F)(F)F)c1`, the Kd in assay [2] worked out at 0.086 µM. Further, the inhibition in the assay filed under Homo sapiens came out at 86%. Besides, the IC50 in assay [1] was determined as 6 µM.

As to `Oc1ccc(/C=C/c2cc(O)cc(O)c2)cc1` [RESVERATROL], in the assay filed under Homo sapiens, the inhibition stood at 89%. Moreover, the IC50 in assay [1] is 4.5 µM.

Turning to `O=C(O)c1ccccc1Nc1cc(F)cc(C(F)(F)F)c1`, in assay [2], the Kd was found to be 0.091 µM. In the assay filed under Homo sapiens, the inhibition amounted to 91%. Further, the IC50 in assay [1] was 6.5 µM.

In the case of `Oc1c(Cl)cc(-c2cc(Cl)c(O)c(Cl)c2)cc1Cl`, the inhibition in the assay filed under Homo sapiens came out at 100%. The IC50 in assay [1] amounted to 2.1 µM.

Regarding `N[C@@H](Cc1cc(I)c(Oc2cc(I)c(O)c(I)c2)c(I)c1)C(=O)O` [LEVOTHYROXINE], in the assay listed under Homo sapiens, the inhibition turned out to be 80%.

Consider `O=C(O)c1cc(-c2ccc(F)cc2F)ccc1O` [DIFLUNISAL], for which the Kd in assay [2] turned out to be 1.16 µM. Besides, the inhibition in the assay listed under Homo sapiens was 85%. Besides, in assay [1], the IC50 turned out to be 18 µM.

Consider `CC/C(=C(/CC)c1ccc(O)cc1)c1ccc(O)cc1` [DIETHYLSTILBESTROL], for which the inhibition in the assay filed under Homo sapiens stood at 67%. Besides, the IC50 in assay [1] was found to be 16.6 µM.

As to `O=C(O)c1ccccc1Nc1cc(Br)cc(C(F)(F)F)c1`, the Kd in assay [2] stood at 0.064 µM. In the assay listed under Homo sapiens, the inhibition is 91%. In addition, in assay [1], the IC50 was determined as 5.9 µM.

Take `CC(C(=O)O)c1ccc(-c2ccccc2)c(F)c1` (stereo not given) [FLURBIPROFEN]: the inhibition in the assay filed under Homo sapiens was found to be 35%. For the same compound, the IC50 in assay [1] is > 100 µM.

Take `O=C(O)Cc1cc(I)c(Oc2cc(I)c(O)c(I)c2)c(I)c1` [TETRAC]: in the assay filed under Homo sapiens, the inhibition came out at 93%. In assay [1], the IC50 came to 4.8 µM.

In the case of `O=C(O)c1ccccc1Nc1cccc(C(F)(F)F)c1` [FLUFENAMIC ACID], in assay [2], the Kd was found to be 0.109 µM. Besides, in the assay listed under Homo sapiens, the inhibition is 89%. Moreover, the IC50 in assay [1] was 6.2 µM.

Regarding `O=C(O)c1cc(-c2ccc(F)cc2F)cc(F)c1O`, in assay [2], the Kd turned out to be 1.12 µM. Besides, the inhibition in the assay filed under Homo sapiens turned out to be 87%. The IC50 in assay [1] turned out to be 7.6 µM.

For the compound `O=C(O)c1cc(-c2ccc(F)cc2F)cc(Br)c1O`, the Kd in assay [2] was 0.194 µM. In addition, the inhibition in the assay filed under Homo sapiens worked out at 88%. In assay [1], the IC50 is 5.6 µM.

In the case of `O=C(O)c1ccccc1Nc1cc(I)cc(C(F)(F)F)c1`, the equilibrium dissociation constant (Kd) in assay [2] was found to be 0.085 µM. Also, the inhibition in the assay filed under Homo sapiens came out at 94%. Also, the half-maximal inhibitory concentration (IC50) in assay [1] turned out to be 6.4 µM.

Turning to `O=[N+]([O-])c1ccc(O)c([N+](=O)[O-])c1` [2,4-DINITROPHENOL], the inhibition in the assay filed under Homo sapiens is 77%. In addition, the IC50 in assay [1] was found to be 20 µM.

Take `CC1=C(/C=C/C(C)=C/C=C/C(C)=C/C(=O)O)C(C)(C)CCC1` [TRETINOIN]: the inhibition in the assay filed under Homo sapiens was determined as 100%. Moreover, in assay [1], the IC50 was determined as 8.1 µM.

As for `O=C(O)Cc1ccccc1Nc1c(Cl)cccc1Cl` [DICLOFENAC], the inhibition in the assay listed under Homo sapiens is 74%. Besides, in assay [1], the IC50 was determined as 26 µM.

For the compound `O=C(O)c1cc(-c2ccc(Cl)cc2Cl)ccc1O`, in the assay filed under Homo sapiens, the inhibition was found to be 75%. Also, the IC50 in assay [1] was determined as 12.8 µM.

Turning to `O=C(O)c1cc(-c2ccc(F)cc2F)cc(Cl)c1O`, the Kd in assay [2] came to 0.375 µM. Further, the inhibition in the assay filed under Homo sapiens was 89%. In addition, the IC50 in assay [1] turned out to be 7.5 µM.

With `O=C(O)c1cc(-c2ccc(F)cc2F)cc(I)c1O`, the Kd in assay [2] stood at 0.087 µM. The inhibition in the assay listed under Homo sapiens is 94%.

Values taken from ChEMBL document CHEMBL3085733, “Modulation of the fibrillogenesis inhibition properties of two transthyretin ligands by halogenation” (J Med Chem, 2013).
